Where two headings read alike, the source gives them in different places.
What was measured:
A3G (APOBEC3G) [1] = details: biochemical assays, prior studies, ref [14]–[18], cited from earlier work
A3G-mycHis (APOBEC3G) = A3G-mycHis (APOBEC3G) (Homo sapiens, UniProt Q9HC16); test: Fluorescence-based ssDNA cytosine deaminase assay with purified A3G-mycHis; format: biochemical; details: for reproducibility of A3G inhibitory activity (in words): introductory summary of own findings, assay format not stated
Sequence of A3G-mycHis (APOBEC3G) (Q9HC16 whole entry): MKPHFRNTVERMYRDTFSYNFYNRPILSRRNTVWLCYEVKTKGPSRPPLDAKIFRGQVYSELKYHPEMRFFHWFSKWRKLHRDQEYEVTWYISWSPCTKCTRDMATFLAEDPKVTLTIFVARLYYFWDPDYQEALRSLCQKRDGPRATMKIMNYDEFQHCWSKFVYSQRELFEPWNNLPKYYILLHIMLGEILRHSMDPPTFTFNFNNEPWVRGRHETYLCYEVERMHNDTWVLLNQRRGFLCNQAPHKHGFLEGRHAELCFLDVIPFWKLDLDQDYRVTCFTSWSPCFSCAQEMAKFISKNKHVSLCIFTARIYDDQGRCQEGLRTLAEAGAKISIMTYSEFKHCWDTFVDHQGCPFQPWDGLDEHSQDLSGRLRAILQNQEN
Outline: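 Human A3G-mycHis purified by C-terminal His tag from HEK293T cells and diluted in pH 7.4 Tris buffer with Triton and protease inhibitors. Enzyme incubated with 10 pmol 6-FAM/TAMRA ssDNA containing one CCC site. Then UDG treatment for 2 hrs at 37 °C, NaOH cleavage for 30 min, and neutralisation. Fluorescence read at ex 490/em 520 nm. Peptides from 10 mM DMSO stocks; n = 3, mean ± SEM; IC50 from curve fit.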

A3G (APOBEC3G) [2] = test: PCR and restriction-based ssDNA deamination assay; format: biochemical, human; details: 10 nM A3G, 1 nM ssDNA, 37 °C, 30 min, pH 7.0, gel representative of >3 independent experiments

Row | Substance | published A3G inhibitory activity (in words) (A3G (APOBEC3G) [1]; listed as Vif 105–119) | published A3G inhibitory activity (in words) (A3G (APOBEC3G) [1]; listed as Vif peptide 105–119) | specificity of A3G inhibition (in words) (A3G-mycHis (APOBEC3G); conclusion from scrambled and reverse peptide comparison) | reproducibility of A3G inhibitory activity (in words) (A3G-mycHis (APOBEC3G)) | A3G inhibitory effect (in words) (A3G (APOBEC3G) [2]) | published A3G inhibitory activity (in words) (A3G (APOBEC3G) [1]) | published A3G inhibitory activity (in words) (A3G (APOBEC3G) [1]; listed as Vif peptide 25–39)
1 | H-QLIHLYYFDCFSESA-OH [compound 6044] | low micromolar inhibitory activities | sub-micromolar inhibitory activities | non-specific | reproducible A3G inhibitory activity |  |  | 
2 | H-VKHHMYISGKAKGWF-OH [Vif25–39] |  |  |  | did not find significant A3G inhibitory activity | no inhibitory effect | low micromolar inhibitory activities | sub-micromolar inhibitory activities

Reference: paper PMC5186364 (Journal of molecular biology, 2016)
